Measurements published in ChEMBL document CHEMBL4043283, “Discovery and Preclinical Development of IIIM-290, an Orally Active Potent Cyclin-Dependent Kinase Inhibitor” (J Med Chem, 2018).
Converted amounts (≈) assume the structure as drawn. The source made the active and inactive calls. The calls are words filed in the database; no cut-off is given here.

Tests used:
[1] = biological target: CDK9/cyclin T1 (Homo sapiens) (UniProt O60563+P50750); assay: Inhibition of CDK9/cyclin T1 (unknown origin) at 0.5 uM using YSPTSPSYSPTSPSYSPTSPKKK as substrate after 30 mins in presence of [33P]-gamma-ATP by filter binding assay relative to control; format: protein-complex assay
HL-60 = assay: Growth inhibition of human HL60 cells at 10 uM after 48 hrs by MTT assay relative to control; format: functional; conditions: HL-60, 48 h, read-out: GI
In short: (§1)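 Single-concentration primary screen at 10 μM by MTT assay. Cells were NCI-sourced cancer lines grown in appropriate medium at 37 °C, 95% humidity, 5% CO2. Growth inhibition is expressed relative to control.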

MCF7 = assay: Growth inhibition of human MCF7 cells at 10 uM after 48 hrs by MTT assay relative to control; format: functional; conditions: MCF7, 48 h, read-out: GI; in short: as §1
[2] = biological target: Cyclin-dependent kinase 5/CDK5 activator 1 (Homo sapiens, UniProt Q00535); assay: Inhibition of CDK5/cyclin p25 (unknown origin) after 30 mins in presence of [33P]-gamma-ATP by filter binding assay; format: protein-complex assay
Sequence of Cyclin-dependent kinase 5/CDK5 activator 1 (Q00535 whole entry): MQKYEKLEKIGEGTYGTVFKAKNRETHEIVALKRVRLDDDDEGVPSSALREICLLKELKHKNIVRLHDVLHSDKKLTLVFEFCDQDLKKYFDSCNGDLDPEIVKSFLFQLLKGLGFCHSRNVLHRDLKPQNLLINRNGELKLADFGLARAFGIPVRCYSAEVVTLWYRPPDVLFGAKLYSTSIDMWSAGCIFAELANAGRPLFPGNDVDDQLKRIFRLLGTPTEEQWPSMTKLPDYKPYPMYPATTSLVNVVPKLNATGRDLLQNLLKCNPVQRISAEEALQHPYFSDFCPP
Sequence of Cyclin-dependent kinase 5/CDK5 activator 1 (Q15078 whole entry, further chain): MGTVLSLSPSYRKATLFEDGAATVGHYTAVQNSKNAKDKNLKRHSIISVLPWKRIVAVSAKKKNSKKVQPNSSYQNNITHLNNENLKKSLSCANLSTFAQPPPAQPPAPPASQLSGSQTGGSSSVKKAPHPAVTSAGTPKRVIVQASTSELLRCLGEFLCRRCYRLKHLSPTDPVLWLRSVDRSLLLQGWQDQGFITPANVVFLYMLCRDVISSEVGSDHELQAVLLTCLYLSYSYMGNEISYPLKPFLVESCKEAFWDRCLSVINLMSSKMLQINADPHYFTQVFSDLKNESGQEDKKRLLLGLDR

PANC-1 = assay: Growth inhibition of human PANC1 cells after 48 hrs by MTT assay; format: functional; conditions: PANC-1, 48 h
In short: (§2)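 Cancer cell lines sourced from the National Cancer Institute (USA). Cells kept in appropriate growth medium at 37 °C, 95% humidity, 5% CO2. Antiproliferation read by tetrazolium (MTT) assay. GI50 values were determined only for compounds selected after an initial single-concentration screen.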

NCI-H522 = assay: Growth inhibition of human NCI-H522 cells after 48 hrs by MTT assay; format: functional; conditions: NCI-H522, 48 h; in short: as §2
OVCAR-4 = assay: Growth inhibition of human OVCAR4 cells after 48 hrs by MTT assay; format: functional; conditions: OVCAR-4, 48 h; in short: as §2
[3] = Thermodynamic equilibrium solubility of compound in SGF at pH 1.2 after 5 hrs by shake flask method; format: physicochemical; conditions: read-out: Therm_solubility
[4] = Chemical stability of compound in phosphate buffered saline at pH 7.4 assessed as parent compound remaining at 120 ug/ml after 24 hrs by HPLC method; format: physicochemical; conditions: read-out: Stability
Cytochrome P450 2C9 [5] = biological target: T1, Cytochrome P450 2C9 (Homo sapiens, UniProt P11712); assay: Inhibition of human CYP2C9 using fluorogenic substrate preincubated with co-factor for 10 mins followed by enzyme-substrate addition by fluorometric method; format: ADME
T1 sequence (P11712 whole entry): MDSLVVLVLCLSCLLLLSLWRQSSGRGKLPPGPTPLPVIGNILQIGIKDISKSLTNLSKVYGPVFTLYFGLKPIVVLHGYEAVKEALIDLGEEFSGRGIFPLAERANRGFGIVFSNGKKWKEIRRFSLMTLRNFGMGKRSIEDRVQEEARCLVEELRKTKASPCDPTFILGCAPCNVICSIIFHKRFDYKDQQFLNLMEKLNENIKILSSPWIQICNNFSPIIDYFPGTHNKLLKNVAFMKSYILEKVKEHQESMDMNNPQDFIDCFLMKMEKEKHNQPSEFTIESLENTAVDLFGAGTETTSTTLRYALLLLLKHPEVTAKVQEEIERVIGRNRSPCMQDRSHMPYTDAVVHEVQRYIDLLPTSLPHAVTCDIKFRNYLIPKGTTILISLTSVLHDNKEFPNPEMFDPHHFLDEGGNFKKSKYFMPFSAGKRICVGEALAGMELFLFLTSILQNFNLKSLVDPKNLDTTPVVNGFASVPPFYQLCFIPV
In short: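 Cofactor plus test item or vehicle, in triplicate, preincubated 10 min at 37 °C; prewarmed enzyme–substrate mix added and incubated at 37 °C with shaking. Quench: acetonitrile (CYP2C19, CYP3A4) or 0.25 M Tris in 60% methanol (CYP2C9, CYP2D6). Metabolite fluorescence read; % inhibition computed against enzyme controls and enzyme-free blanks.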

[6] = Half life in rat liver microsomes at 100 uM after 30 mins by LC-MS/MS analysis; format: ADME, microsome
In short: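 Parent loss followed over time to give half-life, with NADPH as cofactor for microsomal phase I metabolism.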

[7] = Half life in monkey hepatocytes at 3 uM after 180 mins by LC-MS/MS analysis; format: ADME, cell-based, Macaca mulatta, Hepatocyte; conditions: rhesus monkey
[8] = Half life in human liver S9 fraction preincubated for 5 mins followed by NADPH addition measured after 30 mins by LC-MS/MS analysis; format: ADME, tissue-based
Liver [9] = assay: Intrinsic clearance in mouse liver S9 fraction assessed per mg of protein preincubated for 5 mins followed by NADPH addition measured after 30 mins by LC-MS/MS analysis; format: ADME, tissue-based; conditions: s9, 0.5 h
Liver [10] = assay: Intrinsic clearance in human liver S9 fraction assessed per mg of protein preincubated for 5 mins followed by NADPH addition measured after 30 mins by LC-MS/MS analysis; format: ADME, tissue-based; conditions: s9, 0.5 h
[11] = Cmax in BALB/c mouse at 10 mg/kg, po by LC-MS/MS analysis; format: ADME, organism-based; set-up: dose 10 mg/kg, route oral; conditions: in vivo
[12] = Cmax in BALB/c mouse at 1 mg/kg, iv by LC-MS/MS analysis; format: ADME, organism-based; set-up: dose 1 mg/kg, route intravenous; conditions: in vivo
[13] = Clearance in BALB/c mouse at 1 mg/kg, iv by LC-MS/MS analysis; format: ADME, organism-based; conditions: in vivo
[14] = Volume of distribution at steady state in BALB/c mouse at 1 mg/kg, iv by LC-MS/MS analysis; format: ADME, organism-based; conditions: in vivo, read-out: Vdss
[15] = Half life in BALB/c mouse at 3 mg/kg, po by LC-MS/MS analysis; format: ADME, organism-based; conditions: in vivo
[16] = Cmax in Sprague-Dawley rat at 3 mg/kg, po by LC-MS/MS analysis; format: ADME, organism-based; set-up: dose 3 mg/kg, route oral; conditions: in vivo
[17] = Cmax in Sprague-Dawley rat at 10 mg/kg, po by LC-MS/MS analysis; format: ADME, organism-based; set-up: dose 10 mg/kg, route oral; conditions: in vivo
[18] = AUC in Sprague-Dawley rat at 10 mg/kg, po by LC-MS/MS analysis; format: ADME, organism-based; conditions: in vivo
[19] = Half life in Sprague-Dawley rat at 30 mg/kg, po by LC-MS/MS analysis; format: ADME, organism-based; conditions: in vivo
[20] = AUC in Sprague-Dawley rat at 30 mg/kg, po by LC-MS/MS analysis; format: ADME, organism-based; conditions: in vivo
Liver [21] = assay: Drug uptake in Sprague-Dawley rat liver at 30 mg/kg, po after 8 hrs; format: ADME, organism-based; conditions: in vivo
MIA PaCa-2 [22] = assay: Antitumor activity against human MIAPaCa2 cells xenografted in CD1 nude mouse assessed as tumor growth inhibition at 50 mg/kg, po qd administered on day 10 to 25 post tumor inoculation relative to control; format: functional; conditions: MIA PaCa-2, po, 240 h, read-out: TGI
MIA PaCa-2 [23] = assay: Antitumor activity against human MIAPaCa2 cells xenografted in CD1 nude mouse assessed as tumor growth inhibition at 25 mg/kg, po qd administered on day 10 to 25 post tumor inoculation; format: functional, organism-based
MOLT-4 = assay: Antitumor activity against human MOLT4 cells xenografted in CD1 nude mouse assessed as tumor growth inhibition at 25 mg/kg, po qd administered on day 10 to 25 post tumor inoculation; format: functional, organism-based
Cytochrome P450 2C9 [24] = biological target: T1, Cytochrome P450 2C9; assay: Time-dependent inhibition of human CYP2C9 at 2 uM using fluorogenic substrate by fluorometric method; format: ADME
[25] = Apparent permeability across basolateral to apical side in human Caco2 cells after 90 mins by LC-MS/MS analysis; format: ADME, cell-based; conditions: Caco-2
[26] = Efflux ratio of apparent permeability across basolateral to apical side over apical to basolateral side in human Caco2 cells after 90 mins by LC-MS/MS analysis; format: ADME, cell-based; conditions: Caco-2
In short: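 Caco-2 monolayers cultured for 21 days. Test compound applied in HBSS buffer with 10 mM HEPES. Samples drawn from both the apical and basolateral chambers.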

Salmonella typhimurium [27] = assay: Mutagenicity in Salmonella typhimurium TA1537 at 50 ug/plate in absence of liver S9 fraction by Ames test; format: toxicity; conditions: salmonella enterica subsp. enterica serovar typhimurium
Salmonella typhimurium [28] = assay: Mutagenicity in Salmonella typhimurium TA102 at 50 ug/plate in absence of liver S9 fraction by Ames test; format: toxicity; conditions: salmonella enterica subsp. enterica serovar typhimurium
PBL = assay: Genotoxicity in human PBL at 0.125 to 2 ug/ml in presence of cytokinesis blocking agent cytochalasin B and absence of liver S9 fraction by micronucleus test; format: toxicity, cell-based

Which inhibition [1] does the source give for `CN1CC[C@H](c2c(O)cc(O)c3c(=O)cc(/C=C/c4c(Cl)cccc4Cl)oc23)[C@H](O)C1` here?
Its inhibition is 94%.

And the inhibition of growth at 10 µM (HL-60)?
Its inhibition of growth at 10 µM is 90%.

And the inhibition of growth at 10 µM (MCF7)?
The inhibition of growth at 10 µM was 80%.

And the IC50 [2]?
Its IC50 is 0.0155 µM.

And the GI50 (PANC-1)?
The GI50 was 4 µM.

What about the GI50 (NCI-H522) of the same molecule?
The GI50 was 5 µM.

What about the GI50 (OVCAR-4) of the same molecule?
Its GI50 is 9 µM.

And the solubility thermodynamic at 5 h [3]?
Its solubility thermodynamic at 5 h is 8.81 µg/mL (≈ 19.1 µM).

And the remaining at 24 h, 120 ug/ml [4]?
The remaining at 24 h, 120 ug/ml was 100%.

What about the IC50 (Cytochrome P450 2C9 [5]) of the same molecule?
The IC50 was > 20 µM.

And the half-life at 100 µM [6]?
The half-life at 100 µM was > 0.5 h.

And the half-life at 3 µM [7]?
The half-life at 3 µM was 5.43 h.

What about the half-life [8] of the same molecule?
The half-life was 1.2 h.

What about the CLint (Liver [9]) of the same molecule?
The CLint was 16 µL/min/mg.

What about the CLint (Liver [10]) of the same molecule?
The CLint was 19 µL/min/mg.

What about the Cmax [11] of the same molecule?
The Cmax was 670 to 1290 nM.

And the Cmax [12]?
The Cmax was 677 nM.

And the clearance [13]?
Its clearance is 55.4 mL/min/kg.

What about the Vd [14] of the same molecule?
The Vd was 14.1 L/kg.

What about the half-life [15] of the same molecule?
The half-life was 3.09 h.

What about the Cmax [16] of the same molecule?
Its Cmax is 316 nM.

And the Cmax [17]?
Its Cmax is 900 nM.

And the AUC [18]?
The AUC was 5.68 µM·h.

What about the half-life [19] of the same molecule?
Its half-life is 3.23 h.

What about the AUC [20] of the same molecule?
Its AUC is 15.9 µM·h.

What about the Drug uptake (Liver [21]) of the same molecule?
The Drug uptake was “Active”.

What about the inhibition in vivo at 50 mg/kg (MIA PaCa-2 [22]) of the same molecule?
The inhibition in vivo at 50 mg/kg was 40 to 52%.

What about the TGI (MIA PaCa-2 [23]) of the same molecule?
Its TGI is “inactive”.

What about the TGI (MOLT-4) of the same molecule?
The TGI was “inactive”.

What about the TDI (Cytochrome P450 2C9 [24]) of the same molecule?
The TDI was “Not Active”.

And the Papp B→A at 1.5 h [25]?
Its Papp B→A at 1.5 h is 3.9 ×10⁻⁶ cm/s.

What about the efflux ratio at 1.5 h [26] of the same molecule?
The efflux ratio at 1.5 h was 1.8.

And the Activity (Salmonella typhimurium [27])?
The Activity was “Non-Toxic”.

And the Activity (Salmonella typhimurium [28])?
Its Activity is “Non-Toxic”.

What about the Activity (PBL) of the same molecule?
Its Activity is “Non-Toxic”.
